For assay [1], the system named is RAW 264.7 cells. The assay can be described thus: Nitrite. The note with it: RAW 264.7, 100 μM and 200 μM pre-treatment; Fig. 5. In kind it is cell-based, murine. Summed up:
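RAW 264.7 cells (1 × 10^6) seeded in flasks and left to adhere overnight. Pretreated 1 h with test compound (100 or 200 μM), then 100 μM LPS for 24 h at 37 °C, 5% CO2. Supernatant mixed with an equal volume of Griess reagent (0.1% naphthylethylenediamine and 1% sulfanilamide, 1:1, in 5% phosphoric acid) for 10 min in the dark at room temperature; A540 read. Nitrite quantified from a NaNO2 standard curve (0.1–6.25 μM), expressed as μmol NO2−/mg protein. Triplicates.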

The target in the next assay is T1, COX-1 (Ovis aries, UniProt P05979).
T1 sequence (P05979 25-600): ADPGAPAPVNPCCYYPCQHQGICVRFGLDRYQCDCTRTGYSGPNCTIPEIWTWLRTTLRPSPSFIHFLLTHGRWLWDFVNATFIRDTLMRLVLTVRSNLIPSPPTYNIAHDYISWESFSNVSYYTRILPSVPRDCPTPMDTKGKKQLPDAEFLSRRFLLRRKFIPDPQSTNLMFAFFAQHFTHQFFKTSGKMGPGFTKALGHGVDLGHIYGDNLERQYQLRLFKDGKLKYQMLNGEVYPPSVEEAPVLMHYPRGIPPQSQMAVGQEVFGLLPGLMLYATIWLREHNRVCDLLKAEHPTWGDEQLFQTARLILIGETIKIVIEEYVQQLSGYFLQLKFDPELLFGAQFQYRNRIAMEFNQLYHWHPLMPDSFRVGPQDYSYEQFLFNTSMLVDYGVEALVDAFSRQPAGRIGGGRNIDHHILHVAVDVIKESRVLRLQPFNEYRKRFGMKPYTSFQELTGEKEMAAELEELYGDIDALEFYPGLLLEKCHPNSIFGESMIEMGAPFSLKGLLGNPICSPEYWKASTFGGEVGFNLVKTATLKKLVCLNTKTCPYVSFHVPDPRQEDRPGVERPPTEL
The assay can be described thus: Colorimetric COX. The note with it: read-out: % inhibition of COX, COX-1. The class given is biochemical, ovine.

For assay [2], the system named is carrageenan-induced paw edema. Nature of the assay: Carrageenan induced hind paw edema assay. The class given is in vivo. The note with it: rat, 100 mg kg^−1 p.o., mean ± SEM. An outline of the steps: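 Rats, six per group, acclimatized one week (25 ± 2 °C, 12 h light/dark, standard pellets, water ad libitum). […] Paw volume measured by plethysmometer displacement to the lateral malleolus at 1, 3 and 6 h. Mean ± SEM.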
For orientation: The carrageenan paw model is a standard test of acute inflammation.

Assay [3] deals with RAW 264.7 cells. Nature of the assay: MTT assay, LPS-induced inflammation in RAW 264.7. In kind it is cell-based, murine. The note with it: RAW 264.7, pre-treatment 100 μM and 200 μM, then LPS; Fig. 4. An outline of the steps: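 Mouse RAW 264.7 macrophages kept in high-glucose DMEM with 10% heat-inactivated FBS and 1% penicillin–streptomycin at 37 °C, 5% CO2. Cells seeded at 5 × 10^5 cells per mL, pretreated 1 h with test compound (100 or 200 μM), then stimulated with […] for 24 h. Medium replaced; 0.5 mg mL−1 MTT for 3 h; formazan dissolved in DMSO; OD read at 540 nm. Percent inflammation derived by subtracting percent viability relative to control.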

Another assay concerns Escherichia coli. Nature of the assay: In vitro antibacterial MIC determination. The class given is cell-based. An outline of the steps: (§1)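 Bacteria grown on nutrient agar, subcultured to log phase in nutrient broth, then diluted in sterile saline to about 10^5–10^6 CFU mL−1. Test compounds diluted in acetone, DMSO or diethyl ether (ether preferred). Saturated disks placed on spread-plated inoculum and incubated at 37 °C for 24 h. MIC determined across different compound concentrations, with streptomycin as standard.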

Another assay concerns Staphylococcus aureus. Nature of the assay: In vitro antibacterial MIC determination. In kind it is cell-based. An outline of the steps:
as §1

A further assay deals with Aspergillus flavus. Nature of the assay: In vitro antifungal MIC, poison plate technique. The class given is cell-based.
The test system of assay [4] is cotton pellet induced granuloma. The assay can be described thus: Cotton pellets induced granuloma assay. In kind it is in vivo. The note with it: rat, 100 mg kg^−1 p.o. for 8 d, mean ± SEM. An outline of the steps: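 Two sterile 10 mg cotton pellets implanted ventrally in rats, six per group. […] On day 9 rats were killed under excess ether. Pellets were freed of tissue and weighed wet, then dried at 55 °C for 6 h or to constant weight. Granuloma equals dry weight minus cotton weight. Mean ± SEM.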

A further assay deals with Pseudomonas aeruginosa. Nature of the assay: In vitro antibacterial MIC determination. The class given is cell-based. Summed up: as §1
A further assay has as its system Rhizopus arrhizus. The assay can be described thus: In vitro antifungal MIC, poison plate technique. The class given is cell-based.
The next assay concerns Aspergillus niger. Nature of the assay: In vitro antifungal MIC, poison plate technique. In kind it is cell-based.
Another assay deals with Bacillus subtillis. Nature of the assay: In vitro antibacterial MIC determination. In kind it is cell-based. Summed up: as §1
The target in another assay is T2, COX-2 (Ovis aries, UniProt P79208).
T2 sequence (P79208 17-603): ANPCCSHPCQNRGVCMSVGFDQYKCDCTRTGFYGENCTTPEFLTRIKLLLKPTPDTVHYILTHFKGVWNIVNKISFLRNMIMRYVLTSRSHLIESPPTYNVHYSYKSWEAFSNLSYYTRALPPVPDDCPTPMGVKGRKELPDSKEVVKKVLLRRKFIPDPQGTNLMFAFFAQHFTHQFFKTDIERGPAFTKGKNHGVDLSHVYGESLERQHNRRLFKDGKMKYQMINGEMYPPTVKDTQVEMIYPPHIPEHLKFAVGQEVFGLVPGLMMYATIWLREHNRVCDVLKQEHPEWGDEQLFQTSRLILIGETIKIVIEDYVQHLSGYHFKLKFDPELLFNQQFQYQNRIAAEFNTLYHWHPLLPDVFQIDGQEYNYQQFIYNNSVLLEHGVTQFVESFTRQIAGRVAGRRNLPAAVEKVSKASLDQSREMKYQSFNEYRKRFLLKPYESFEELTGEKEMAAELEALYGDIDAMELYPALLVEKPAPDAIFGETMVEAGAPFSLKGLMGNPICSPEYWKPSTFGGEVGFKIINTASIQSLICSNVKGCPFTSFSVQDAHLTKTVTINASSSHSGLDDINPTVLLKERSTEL
Nature of the assay: Colorimetric COX. The class given is biochemical, ovine. The note with it: read-out: % inhibition of COX, COX-2.

≈ marks a conversion by molar mass, not a printed value.

In the case of `O=S(=O)(NC[C@@H](O)[C@@H]1CCc2cc(F)ccc2O1)c1ccc(Br)cc1` [Compound 8b, 4-Bromo-N-((R)-2-((S)-6-fluorochroman-2-yl)-2-hydroxyethyl)benzenesulfonamide], in the assay with RAW 264.7 cells [1], the “inhibition of LPS-induced NO production” value is on record as “strong inhibition”. Further, the inhibition at 100 µM at COX-1 amounted to 46.1 ± 0.22%; on COX-2 it was 34.4 ± 0.66%. The inhibition at 200 µM was 68.78 ± 0.43% on COX-1 and 60.04 ± 0.24% at COX-2. The figures for the Paw volume in assay [2] (1 h after carrageenan), in [2] (3 h after carrageenan) and in assay [2] (6 h after carrageenan) were 0.52 ± 0.18 mL, 0.80 ± 0.38 mL and 1.06 ± 0.27 mL, respectively. Moreover, in the assay with RAW 264.7 cells [3], the “anti-inflammatory activity against LPS induced cell death / inflammation (MTT)” value is reported as “strong anti-inflammatory activity”. In addition, the MIC against Escherichia coli was determined as 12.7 ± 0.87 µg/mL (≈ 29.5 µM); against Staphylococcus aureus, 17.9 ± 0.61 µg/mL (≈ 41.6 µM); in the assay on Aspergillus flavus, 17.81 ± 0.16 µg/mL (≈ 41.4 µM); in the assay on Pseudomonas aeruginosa it was 22.4 ± 0.4 µg/mL (≈ 52.1 µM); in the assay with Rhizopus arrhizus, 20.2 ± 0.65 µg/mL (≈ 47 µM); in the assay with Aspergillus niger it was 20.4 ± 0.87 µg/mL (≈ 47.4 µM). In addition, the MIC against Bacillus subtillis amounted to 15.08 ± 0.08 µg/mL (≈ 35 µM). Further, the “Weight, Dry (cotton pellet)” value in [4] was found to be 84.10 ± 1.67 mg. In addition, in assay [4], the “Weight, Wet (cotton pellet)” value was found to be 182.50 ± 1.77 mg.
With `O=S(=O)(NC[C@@H](O)[C@@H]1CCc2cc(F)ccc2O1)c1cccs1` [Compound 8c, N-((R)-2-((S)-6-Fluorochroman-2-yl)-2-hydroxyethyl)thiophene-2-sulfonamide], in the assay with RAW 264.7 cells [1], the “inhibition of LPS-induced NO production” value is “strong inhibition”. In addition, the inhibition at 100 µM turned out to be 51.1 ± 0.62% on COX-1 and 40.4 ± 0.1% at COX-2. For the same compound, the inhibition at 200 µM amounted to 70.07 ± 0.7% at COX-1 and 61.2 ± 0.72% on COX-2. The values for the Paw volume in assay [2] (1 h after carrageenan), in [2] (3 h after carrageenan) and in [2] (6 h after carrageenan) were 0.60 ± 0.64 mL, 0.88 ± 0.31 mL and 1.11 ± 0.13 mL, respectively. In addition, in the assay with RAW 264.7 cells [3], the “anti-inflammatory activity against LPS induced cell death / inflammation (MTT)” value was “strong anti-inflammatory activity”. Moreover, the MIC against Escherichia coli came out at 17.1 ± 0.47 µg/mL (≈ 47.9 µM); in the assay with Staphylococcus aureus, 19.7 ± 0.62 µg/mL (≈ 55 µM); with Aspergillus flavus, 16.7 ± 0.7 µg/mL (≈ 46.8 µM); with Pseudomonas aeruginosa it was 22.2 ± 0.63 µg/mL (≈ 62.1 µM); in the assay on Rhizopus arrhizus, 22.2 ± 0.83 µg/mL (≈ 62.2 µM); in the assay on Aspergillus niger, 18.1 ± 0.46 µg/mL (≈ 50.6 µM). This compound also showed an MIC in the assay with Bacillus subtillis of 21.6 ± 0.44 µg/mL (≈ 60.4 µM). In assay [4], the “Weight, Dry (cotton pellet)” value was 91.30 ± 1.72 mg. In assay [4], the “Weight, Wet (cotton pellet)” value is recorded as 148.62 ± 1.85 mg.
Turning to `O=S(=O)(NC[C@@H](O)[C@@H]1CCc2cc(F)ccc2O1)c1cccc(C(F)(F)F)c1` [Compound 8e, N-((R)-2-((S)-6-Fluorochroman-2-yl)-2-hydroxyethyl)-3-(trifluoromethyl)benzenesulfonamide], in the assay on RAW 264.7 cells [1], the “inhibition of LPS-induced NO production” value is reported as “strong inhibition”. Moreover, the inhibition at 100 µM at COX-1 is 48.4 ± 0.84%; on COX-2 it was 35.55 ± 0.22%. The values for the inhibition at 200 µM on COX-1 and on COX-2 were 71.55 ± 0.15% and 57.72 ± 0.36%, respectively. Also, the Paw volume was 0.68 ± 0.96 mL in assay [2] (1 h after carrageenan), 0.74 ± 0.29 mL in assay [2] (3 h after carrageenan) and 1.19 ± 0.65 mL in assay [2] (6 h after carrageenan). Moreover, in the assay with RAW 264.7 cells [3], the “anti-inflammatory activity against LPS induced cell death / inflammation (MTT)” value was “strong anti-inflammatory activity”. For the same compound, the minimum inhibitory concentration (MIC) against Escherichia coli is 26.3 ± 0.28 µg/mL (≈ 62.6 µM); in the assay with Staphylococcus aureus it was 20.4 ± 0.62 µg/mL (≈ 48.7 µM); against Aspergillus flavus it was 14.1 ± 0.55 µg/mL (≈ 33.6 µM); in the assay with Pseudomonas aeruginosa, 26.7 ± 0.88 µg/mL (≈ 63.7 µM); in the assay on Rhizopus arrhizus, 16.6 ± 0.52 µg/mL (≈ 39.7 µM); against Aspergillus niger, 11.7 ± 0.35 µg/mL (≈ 27.9 µM). In the assay on Bacillus subtillis, the MIC is 19.7 ± 0.36 µg/mL (≈ 46.9 µM). Further, in assay [4], the “Weight, Dry (cotton pellet)” value was 76.45 ± 1.95 mg. For the same compound, the “Weight, Wet (cotton pellet)” value in [4] came out at 152.40 ± 1.57 mg.

In general, inhibition refers to the percentage by which the read-out fell short of the control. What is called MIC is the lowest concentration that inhibits growth of the organism. Lower therefore signals inhibition by little substance.

These data come from PMC8694313 (RSC Advances, 2021).
